Data: ChEMBL document CHEMBL3779798, “Novel seleno- and thio-urea derivatives with potent in vitro activities against several cancer cell lines” (Eur J Med Chem, 2016)
pIC50: −log10 of the molar value.

How the values were obtained:
HCT-116 [1] = assay: Induction of apoptosis in human HCT116 cells assessed as necrotic cells at 1 uM after 24 hrs by caspase3/7 reagent based flow cytometry (reference value: 4.14%); format: functional
[2] = Anticancer activity against human DU145 cells assessed as inhibition of cell growth after 24 hrs by MTT assay; format: functional, cell-based; conditions: DU-145, 24 h
Outline: (§1)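 MTT assay at 3,000 cells/well. Cells treated with DMSO or seven concentrations from 0.5 to 50 µM for 24, 48 or 72 h. MTT added 3 h before the end point; formazan dissolved in DMSO and read at 570 and 630 nm. IC50 is the concentration giving 50% growth inhibition. Media: PANC-1, BxPC3 and 1205Lu in DMEM; DU145 and A549 in RPMI 1640; HT29, HCT116 and RKO in McCoy's 5A, all with 10% FBS and pen/strep, at 37 °C and 5% CO2.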

HCT-116 [3] = assay: Decrease in number of viable cells in human HCT116 cells at 2.5 uM after 24 hrs by calcein-AM and ethidium homodimer-1 staining based flow cytometry analysis (reference value: 94.9%); format: functional
HCT-116 [4] = assay: Induction of apoptosis in human HCT116 cells assessed as late apoptotic cells at 1 uM after 24 hrs by caspase3/7 reagent based flow cytometry (reference value: 2.28%); format: functional
[5] = Induction of cell death in human HCT116 cells at 1 uM after 24 hrs by calcein-AM and ethidium homodimer-1 staining based flow cytometry analysis (reference value: 1.1%); format: functional, HCT-116
[6] = Anticancer activity against human 1205 Lu cells assessed as inhibition of cell growth after 72 hrs by MTT assay; format: functional, cell-based; outline: as §1
HCT-116 [7] = assay: Decrease in number of viable cells in human HCT116 cells at 1 uM after 24 hrs by calcein-AM and ethidium homodimer-1 staining based flow cytometry analysis (reference value: 94.9%); format: functional
HCT-116 [8] = assay: Induction of apoptosis in human HCT116 cells assessed as viable cells at 1 uM after 24 hrs by annexin-V staining based flow cytometry analysis (reference value: 90.38%); format: functional; conditions: HCT-116, 24 h, read-out: Activity
HCT-116 [9] = assay: Induction of apoptosis in human HCT116 cells assessed as viable cells at 2.5 uM after 24 hrs by annexin-V staining based flow cytometry analysis (reference value: 90.38%); format: functional; conditions: HCT-116, 24 h, read-out: Activity
[10] = Anticancer activity against human HCT116 cells assessed as inhibition of cell growth after 48 hrs by MTT assay; format: functional, cell-based; conditions: HCT-116, 48 h; outline: as §1
[11] = Anticancer activity against human BxPC3 cells assessed as inhibition of cell growth after 72 hrs by MTT assay; format: functional, cell-based; conditions: BXPC-3, 72 h; outline: as §1
HCT-116 [12] = assay: Decrease in number of viable cells in human HCT116 cells at 5 uM after 24 hrs by calcein-AM and ethidium homodimer-1 staining based flow cytometry analysis (reference value: 94.9%); format: functional
HCT-116 [13] = assay: Induction of apoptosis in human HCT116 cells assessed as viable cells at 5 uM after 24 hrs by annexin-V staining based flow cytometry analysis (reference value: 90.38%); format: functional; conditions: HCT-116, 24 h, read-out: Activity
HCT-116 [14] = assay: Induction of apoptosis in human HCT116 cells assessed as early apoptotic cells at 1 uM after 24 hrs by caspase3/7 reagent based flow cytometry (reference value: 5.18%); format: functional
A549 = assay: Anticancer activity against human A549 cells assessed as inhibition of cell growth after 48 hrs by MTT assay; format: functional, cell-based; conditions: A549, 48 h; outline: as §1
HT-29 [15] = assay: Anticancer activity against human HT-29 cells assessed as inhibition of cell growth after 48 hrs by MTT assay; format: functional, cell-based; conditions: HT-29, 48 h; outline: as §1
[16] = Anticancer activity against human BxPC3 cells assessed as inhibition of cell growth after 24 hrs by MTT assay; format: functional, cell-based; conditions: BXPC-3, 24 h; outline: as §1
RKO [17] = assay: Anticancer activity against human RKO cells assessed as inhibition of cell growth after 48 hrs by MTT assay; format: functional, cell-based; outline: as §1
HCT-116 [18] = assay: Reduction of XIAP level in human HCT116 cells after 24 hrs by western blot analysis; format: functional, cell-based
Outline: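 HCT116 cells (6 × 10^5/well) treated with rising concentrations for 24 h. Lysed in RIPA with phosphatase and protease inhibitors and PMSF, cleared at 15,000 g for 10 min. Lysates resolved by SDS-PAGE, transferred to PVDF, probed overnight in the cold with primary antibodies, then peroxidase-linked secondary for 1–4 h at room temperature, detected by ECL; β-actin antibody used.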

HCT-116 [19] = assay: Induction of apoptosis in human HCT116 cells assessed as early apoptotic cells after 24 hrs by annexin-V staining based flow cytometry analysis; format: functional, cell-based
[20] = Anticancer activity against human PANC1 cells assessed as inhibition of cell growth after 48 hrs by MTT assay; format: functional, cell-based; conditions: PANC-1, 48 h; outline: as §1
RKO [21] = assay: Anticancer activity against human RKO cells assessed as inhibition of cell growth after 24 hrs by MTT assay; format: functional, cell-based; outline: as §1
HCT-116 [22] = assay: Induction of apoptosis in human HCT116 cells assessed as late apoptotic cells at 2.5 uM after 24 hrs by caspase3/7 reagent based flow cytometry (reference value: 2.28%); format: functional
HCT-116 [23] = assay: Induction of apoptosis in human HCT116 cells assessed as late apoptotic cells after 24 hrs by annexin-V staining based flow cytometry analysis; format: functional, cell-based
[24] = Anticancer activity against human BxPC3 cells assessed as inhibition of cell growth after 48 hrs by MTT assay; format: functional, cell-based; conditions: BXPC-3, 48 h; outline: as §1
HT-29 [25] = assay: Anticancer activity against human HT-29 cells assessed as inhibition of cell growth after 24 hrs by MTT assay; format: functional, cell-based; conditions: HT-29, 24 h; outline: as §1
HCT-116 [26] = assay: Induction of apoptosis in human HCT116 cells assessed as late apoptotic cells at 5 uM after 24 hrs by annexin-V staining based flow cytometry analysis (reference value: 1.06%); format: functional
[27] = Anticancer activity against human 1205 Lu cells assessed as inhibition of cell growth after 48 hrs by MTT assay; format: functional, cell-based; outline: as §1
RKO [28] = assay: Anticancer activity against human RKO cells assessed as inhibition of cell growth after 72 hrs by MTT assay; format: functional, cell-based; outline: as §1
[29] = Anticancer activity against human PANC1 cells assessed as inhibition of cell growth after 72 hrs by MTT assay; format: functional, cell-based; conditions: PANC-1, 72 h; outline: as §1
HCT-116 [30] = assay: Induction of apoptosis in human HCT116 cells assessed as necrotic cells at 5 uM after 24 hrs by annexin-V staining based flow cytometry analysis (reference value: 0.72%); format: functional
[31] = Anticancer activity against human DU145 cells assessed as inhibition of cell growth after 72 hrs by MTT assay; format: functional, cell-based; conditions: DU-145, 72 h; outline: as §1
HT-29 [32] = assay: Anticancer activity against human HT-29 cells assessed as inhibition of cell growth after 72 hrs by MTT assay; format: functional, cell-based; conditions: HT-29, 72 h; outline: as §1

`Br.Br.N=C(N)[Se]Cc1nc2ccccc2nc1C[Se]C(=N)N` showed an Activity (HCT-116 [1]) of 3.18%, a pIC50 [2] of 5.64 and an Activity (HCT-116 [3]) of 92.2%. It also gave an Activity (HCT-116 [4]) of 2.64%, an Activity [5] of 0.7% and a pIC50 [6] of 5.66. For the same molecule, the Activity (HCT-116 [7]) was 96.9%, the viability at 1 µM (HCT-116 [8]) was 78.1% and the viability at 2.5 µM (HCT-116 [9]) was 66.2%. The pIC50 [10] was 6.15, the pIC50 [11] was 5.66 and the Activity (HCT-116 [12]) was 73.4%. The viability at 5 µM (HCT-116 [13]) was 24.6%, the Activity (HCT-116 [14]) was 7.18% and the pIC50 (A549) was 5.70. The pIC50 (HT-29 [15]) was 5.39, the pIC50 [16] was 5.44 and the pIC50 (RKO [17]) was 5.72. For the same molecule, the Activity (HCT-116 [18]) was “Dose-dependent effect”, the Activity (HCT-116 [19]) was “Dose-dependent effect” and the pIC50 [20] was 5.54. For the same molecule, the pIC50 (RKO [21]) was 5.42, the Activity (HCT-116 [22]) was 5.72% and the Activity (HCT-116 [23]) was “Dose-dependent effect”. The pIC50 [24] was 5.54, the pIC50 (HT-29 [25]) was 5.30 and the Activity (HCT-116 [26]) was 35.68%. For the same molecule, the pIC50 [27] was 5.55, the pIC50 (RKO [28]) was 5.60 and the pIC50 [29] was 5.70. The Activity (HCT-116 [30]) was 0.68%, the pIC50 [31] was 6.00 and the pIC50 (HT-29 [32]) was 5.66.
